In the library only some 2.2% were active in any assay of this set; here they are far more common.
PERK inhibitor – human PERK inhibition, primary cell-based screen | Q9NZJ5 | CHO PERK-DD fusion, SEAP luminescence translation reporter | inhibition, % at 5.6 µM | 0.17% of 220,000 active | AID 1416;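 active = inhibition above the mean inhibition of all tested compounds plus 3 SD, set separately per screening campaign, cut at about 2.9% in these data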;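 also: PERK kinase domain activated by AP20187 dimerizer at 100 nM; 0% = DMSO with dimerizer and 100% = rapamycin at 8.4 µM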
Target sequence (Q9NZJ5 whole entry, looked up, the tested form may be a part): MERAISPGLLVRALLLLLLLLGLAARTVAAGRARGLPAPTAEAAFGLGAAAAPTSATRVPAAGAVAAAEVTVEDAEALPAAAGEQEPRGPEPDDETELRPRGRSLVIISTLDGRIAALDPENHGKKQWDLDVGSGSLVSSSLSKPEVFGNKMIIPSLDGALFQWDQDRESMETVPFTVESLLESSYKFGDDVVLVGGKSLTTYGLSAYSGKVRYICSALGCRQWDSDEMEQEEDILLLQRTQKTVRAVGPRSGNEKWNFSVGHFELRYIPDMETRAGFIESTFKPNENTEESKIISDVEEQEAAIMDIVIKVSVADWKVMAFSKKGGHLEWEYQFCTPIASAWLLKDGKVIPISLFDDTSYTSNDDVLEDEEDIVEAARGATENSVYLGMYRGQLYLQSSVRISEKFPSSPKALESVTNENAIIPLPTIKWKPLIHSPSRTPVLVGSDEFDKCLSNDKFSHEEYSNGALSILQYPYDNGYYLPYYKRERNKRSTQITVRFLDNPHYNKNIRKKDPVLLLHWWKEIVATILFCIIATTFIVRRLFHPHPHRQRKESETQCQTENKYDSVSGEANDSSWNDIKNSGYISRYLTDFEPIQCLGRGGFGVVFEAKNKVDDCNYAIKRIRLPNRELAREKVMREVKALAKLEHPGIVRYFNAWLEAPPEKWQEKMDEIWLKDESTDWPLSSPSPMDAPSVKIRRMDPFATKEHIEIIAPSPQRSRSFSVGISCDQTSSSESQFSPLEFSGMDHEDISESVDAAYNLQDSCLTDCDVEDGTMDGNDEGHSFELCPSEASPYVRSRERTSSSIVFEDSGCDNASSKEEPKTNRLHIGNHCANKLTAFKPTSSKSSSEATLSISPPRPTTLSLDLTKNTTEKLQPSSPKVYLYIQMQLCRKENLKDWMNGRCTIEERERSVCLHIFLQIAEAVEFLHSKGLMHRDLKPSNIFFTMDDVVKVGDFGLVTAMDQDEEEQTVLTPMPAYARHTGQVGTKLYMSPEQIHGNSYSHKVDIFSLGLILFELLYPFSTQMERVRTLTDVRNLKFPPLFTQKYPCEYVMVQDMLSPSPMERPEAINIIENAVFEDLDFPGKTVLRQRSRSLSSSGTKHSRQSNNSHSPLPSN
Calb biofilm kill – mixture kills Candida albicans biofilm cells; C. albicans biofilm persisters + clotrimazole, fluorescence viability; primary screen in compound mixtures of four per well; inhibition, % at 7.6 µM; 0.02% of 120,000 active; AID 1242;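 active = inhibition above 30.3% in the primary screen of four-compound pools, then above 30% when the compound was retested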;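 also: compounds exposed to preformed 24 h biofilms for 48 h; 0% = untreated biofilm control and 100% = clotrimazole plus chlorhexidine kill blank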
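Incubation: 24 h biofilm formation, then 48 h compound exposure, 37 °C | Material: C. albicans biofilms | Buffer or medium: RPMI/MOPS medium, pH 7.0 | Measured by: 2-h Alamar Blue fluorescence, 535/590 nm excitation/emission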
p97 inhibitor – inhibitors of human p97 ATPase. inhibition, % at 8 µM. AID 1481. recombinant p97 ATPase, Kinase-Glo ATP luminescence, 3 h. 0.42% of 220,000 active. P55072; in the data active = inhibition above about 15%;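 also: 0% = DMSO vehicle and 100% = wells lacking enzyme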
14-3-3 Bad PPI – disrupts binding of bovine 14-3-3 zeta to phospho-Bad peptide | P63103 | TR-FRET 14-3-3zeta/Dy647-pBad peptide displacement, 1 h | inhibition, % at 21.7 µM | 0.71% of 220,000 active;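 active = inhibition above about 70%, limit read from the data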;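 also: 0% = full 14-3-3 plus peptide FRET controls and 100% = background without 14-3-3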
Hck Nef HTS – inhibitors of human Hck kinase activated by Nef; P08631; Recombinant Hck-YEEI plus Nef, Z-Lyte FRET kinase assay; inhibition, % at 20 µM; 0.68% of 220,000 active; AID 463187;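 active = Hck-Nef kinase inhibition above about 50%, limit read from the data; inactive = inhibition below that limit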;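 also: 0% = DMSO with Hck plus Nef and 100% = Hck alone without Nef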
eIF4E-4G inh – inhibitors of eIF4E and eIF4G interaction in translation initiation; P63073+Q04637; TR-FRET eIF4E-eIF4GI(517-606) binding, 2 h; inhibition, % at 21.7 µM; 0.37% of 220,000 active; AID 782;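 active = inhibition above about 30%, limit read from the data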;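 also: 0% = full FRET control wells and 100% = background wells lacking eIF4GI fragment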
Active calls of the source: *; · = no result shown; + = active, no number; [ ] = dose if it differs, or a comment.

SMILES	PERK inhibitor	Calb biofilm kill	p97 inhibitor	14-3-3 Bad PPI	Hck Nef HTS	eIF4E-4G inh
CC(C)(C)C(=O)COC(=O)c1cc(-c2cccnc2)nc2ccccc12	0.2	-6.6	-0.1	2.5	22.9	2.5
COC(=O)C1=C(C)NC(=O)C1(Nc1ccc(Cl)cn1)C(F)(F)F (stereo not drawn)	0.7	·	2.5	-10.6	4.2	35.2*[fluorescence artefact?]
O=C(NC1CCN(C(=O)c2cccs2)CC1)c1ccccc1	0.0	17.4	4.0	-4.5	8.0	0.3
NNC(=O)c1sccc1OCc1ccc(Cl)cc1Cl	-1.0	10.6	-6.1	4.7	-25.7	-3.1
O=c1c(CN2CCN(c3ccccn3)CC2)coc2ccccc12	1.4	-6.0	2.8	-1.4	3.1	1.1
Cn1cc(Cl)c(-c2n[nH]c(=S)n2-c2ccccc2)n1	3.3*	9.4	5.1	-4.5	5.0	2.2
CNC(=O)COc1ccc(S(=O)(=O)Nc2ccc(OC)cc2)cc1	3.6*	11.9	4.5	4.2	9.7	4.4
Cn1c(CCN2CCOCC2)nc2cc(NC(=O)c3cccs3)ccc21	0.5	10.2	3.7	4.2	3.4	-3.9
Nc1c(C(=O)NCCN2CCOCC2)c2nc3ccccc3nc2n1CCc1ccccc1	-1.3	·	4.0	-2.4	47.9	-2.4
CC(=O)NCCOc1nc(N2CCCCC2)nc(N2CCCCC2)n1	-0.2	24.2	-6.0	-4.6	20.0	-4.3
Cc1c(O)nc2sc3ccccc3n2c1=O	4.4*	0.3	3.5	1.9	7.3	-4.5
O=C1Nc2ccccc2C1(O)Cc1ccccn1 (stereo not drawn)	0.7	5.9	-4.9	-1.3	-5.8	-62.0
COc1ccc(/C=C(\C#N)C(=O)Nc2cccnc2)cc1	0.8	14.8	6.4	-2.2	4.2	-0.3
O=C(O)CCCCCNC(=O)Cn1nnc2ccccc2c1=O	0.3	24.3	-2.4	-4.8	14.3	0.5
CCn1c(SCC(=O)N/N=C/C=C/c2ccco2)nnc1-c1ccc(OC)cc1	0.1	21.5	1.6	80.1*[fluorescence artefact?]	1.3	21.7
CCOC(=O)c1ccc(N=c2ssnc2Cl)cc1	0.2	9.4	-4.4	34.1	18.8	38.8*
Cc1ccc(S(=O)(=O)NC(C(=O)Oc2ccc3ccc(=O)oc3c2)c2ccccc2)cc1 (stereo not drawn)	0.1	-15.1	4.0	-10.8	57.8*	-2.4
O=P(O)(COc1ccccc1)COc1ccccc1	-0.6	·	3.8	71.8*	1.2	2.1
COc1ccc(CN2C(=O)c3cccnc3C2O)cc1 (stereo not drawn)	0.8	·	0.7	86.6*	-20.4	6.5
O=C(O)CSc1nnc2c(n1)[nH]c1ccccc12	0.5	2.5	3.3	-1.4	12.0	-3.0
O=C(O)CSc1ncnc2scc(-c3ccc(Br)cc3)c12	3.6*	15.9	-3.6	5.0	7.8	-2.4
Cn1c(=O)c2c(SCc3ccccc3)nc(-c3ccco3)nc2n(C)c1=O	4.2*	·	6.4	9.2	-3.7	2.1
CCOC(=O)/C=C(\C)Sc1cc(O)c2ccccc2c1O	-1.3	8.0	36.0*	-0.5	-167.3	4.7
Cc1[nH][nH]c(=O)c1C(c1c(C)[nH][nH]c1=O)c1cn(Cc2ccc(F)cc2)c2ccccc12	0.5	12.3	25.9*	-24.6	18.6	-4.5
COc1ccc(C2=NC(CO)(CO)CO2)cc1	1.4	11.8	4.4	-12.7	-4.1	-5.0
SMILES	PERK inhibitor	Calb biofilm kill	p97 inhibitor	14-3-3 Bad PPI	Hck Nef HTS	eIF4E-4G inh
COc1ccc(CN(C)CCc2ccccn2)cc1OC	0.7	-1.2	6.3	62.7	-0.5	0.6
Cc1cc(OCC(=O)O)c2cccc(C)c2n1	0.2	·	-2.1	77.2*	2.7	10.3
CCOCCCNC(=O)C(NC(=O)Cc1cccs1)c1ccc(Cl)cc1 (stereo not drawn)	0.1	2.1	1.6	-6.7	-5.5	-0.5
Cc1ccc(CN2CCN(/N=C/C(Br)=C\c3ccccc3)CC2)cc1	-0.7	10.2	-2.1	-0.3	13.3	3.3
Cc1ccc(NC(=O)c2ccc(CSc3nnc(C)s3)cc2)cc1	-1.1	·	-11.0	-20.5	-1.7	4.9
CCOc1ccccc1C(=O)NCc1ccc2c(c1)OCO2	-0.1	·	1.8	2.5	1.7	-6.6
O=C(CSc1ccsc1[N+](=O)[O-])Nc1cc(F)ccc1F	-0.2	16.8	-1.0	83.3*	32.0	50.1*
CCOC(=O)c1ccc(NC2c3ncccc3C(=O)N2Cc2ccc(F)cc2)cc1 (stereo not drawn)	-0.9	·	2.1	85.6*	-0.4	0.9
O=C(N/N=C/c1ccc([N+](=O)[O-])o1)c1cc(-c2ccncc2)nc2ccccc12	-0.9	·	1.8	1.3	1.8	-1.4
CCC(C)NS(=O)(=O)c1ccc(OCC(=O)NCc2ccccn2)cc1 (stereo not drawn)	3.2*	-1.1	8.9	-5.6	19.1	1.5
NCCCC[C@@H]1NC(=O)c2cc([N+](=O)[O-])cc(I)c2SC[C@@H](C(N)=O)NC(=O)[C@H](Cc2ccc(O)cc2)NC1=O	0.2	13.0	9.6	71.8*[fluorescence artefact?]	2.6	2.2
O=C1N/C(=N\N=C\c2cccnc2)SC1Cc1ccc(SC(F)F)cc1 (stereo not drawn)	1.2	·	4.0	13.1	7.0	-3.0
COc1ccc(N=c2ssnc2Cl)cc1	-0.2	12.4	-3.9	29.0	-1.1	30.3*
CCOc1cc(CN2CCN(c3cccc(C(F)(F)F)c3)CC2)ccc1OC	-0.3	·	-1.8	70.2*	-1.5	-2.9
CC(=O)Nc1sc(N/N=C/c2ccc(N(C)C)cc2)nc1-c1ccc(C)cc1	-0.4	0.9	7.2	-11.9	40.5	-2.2
CCCn1c(C)cc(-c2csc(N)n2)c1C	0.3	·	-1.6	73.5*	-20.3	-2.3
COc1cc(CN2CCN(c3ccc(C)cc3)CC2)cc([N+](=O)[O-])c1O	-0.6	·	-6.9	82.7*	-0.2	-2.7
Cc1ccc(Nc2nc(=O)c3cccnc3s2)cc1	-0.8	·	7.3	-0.5	-0.1	-3.3
CC(=O)c1ccc(NC(=O)c2ccc3nc(-c4ccco4)c(-c4ccco4)nc3c2)cc1	-0.3	·	1.0	39.8	0.0	46.7*[fluorescence artefact?]
CCN(CC)c1ccc2c(C)c(CO)c(=O)oc2c1	-0.6	12.9	-2.9	3.6	+	0.8
COc1cccc(-n2c(SCC(=O)O)nnc2-c2cccnc2)c1	0.9	·	6.1	87.5*	-0.9	-5.2
COc1ccc(C(C)=O)cc1COC(=O)c1ccc(OCc2c(C)noc2C)cc1	-0.3	·	-1.6	73.4*	31.7	-37.2
COc1cc(C2/C(=C(/O)c3ccccc3)C(=O)C(=O)N2c2ccccn2)ccc1O (stereo not drawn)	0.6	22.9	3.6	-13.5	34.4	81.8*
Cc1ccc2nc3c(cc(C#N)c(=O)n3CC3CCCO3)c(=O)n2c1 (stereo not drawn)	1.1	·	5.5	2.3	189.3*	-1.2
c1ccc(-c2csc(NC3=NCCCCC3)n2)cc1	0.7	16.9	0.0	-2.6	2.5	3.4
Cc1ccc(NCc2ccccc2)cc1	0.7	9.8	3.7	-16.8	29.4	-1.7
COc1cc(N/C(N)=N/c2nc(C)cc(C)n2)c(OC)cc1Cl	0.2	12.0	6.0	-6.0	14.0	0.9

Screening results (PubChem)
